HUVEC inhibit = inhibitors of human endothelial cell proliferation; HUVEC proliferation, CellTiter-Glo luminescence, 72 h; stronger effect = lower value; viability, % at 10 µM (by protocol); AID 648; 86,000 compounds, 1.1% hits;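 active = viability at or below 30%; inactive = viability above 30%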;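 also: 100% = median luminescence of DMSO-only cell control wells on each plate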
bCat KO growth = beta-catenin-lacking colon tumor cell growth suppression. HCT116 beta-catenin knockout viability, CellTiter-Glo, 60 h; stronger effect = lower value. viability, % at 10 µM. 140,000 compounds, 1.5% hits;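 active = viability at or under a set limit, the compound median less 4 SD, cut at about 6% in these data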;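 also: 0% = Hyamine 1622 control at 20 µM and 100% = untreated cell control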
H69AR inhibit = growth inhibitors of human H69AR lung tumor cells; viability, % at 10 µM; H69AR lung tumor viability, ATP luminescence, 72 h; stronger effect = lower value; AID 598; 85,000 compounds, 6% hits;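 active = viability at or below 40%; inactive = viability above 40%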;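 also: multidrug resistant small cell line overexpressing MRP-1 efflux transporter; 100% = mean luminescence of untreated control wells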
PTEN del growth = PTEN-deleted cell growth suppression; HCT116 PTEN-null viability, CellTiter-Glo, 60 h; stronger effect = lower value; viability, % at 10 µM; 140,000 compounds, 1.2% hits;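 active = viability at or below a set limit, 4 SD under the median of all tested compounds, cut at about 3.7% in these data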;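 also: PTEN knockout HCT116 line with beta catenin targeted HCT116 as companion control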
Fibroblast inh = blocks proliferation of human lung fibroblasts; LL 47 human lung fibroblast viability, ATP luminescence; stronger effect = lower value; viability, % at 10 µM; 85,000 compounds, 1.1% hits; AID 719;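 active = viability at or below 50% in the single dose screen; inactive = viability above 50%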;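 also: compound exposure lasted 72 h before the ATP readout; 100% = median luminescence of untreated cell-only wells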
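Test system: LL 47 human lung fibroblasts / Quantity: 1,150 cells in each well / Medium: IMEM growth medium with 15% fetal bovine serum / Incubation: 72 h compound exposure at 37 °C after overnight plating / Detection: CellTiter-Glo luminescence measuring cellular ATP / Read-out: % viability versus median cells-only luminescence / Benchmarks: cell-only wells, no compound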
PTK2B oligo ant = antagonists of human Pyk2 oligomerization; 99,000 compounds, 0.83% hits; Q14289; Q293 cells, Pyk2 FERM NanoBiT luminescence; stronger effect = lower value; z-score (the deposit names both 25 µM and 10 µM);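 active = Z-score of -3 or lower, scaled per plate to the spread of control and sample wells; inactive = z-score above -3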;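 also: negative z-score means lost luminescence so less FERM oligomerization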
Target sequence (Q14289 whole entry, looked up): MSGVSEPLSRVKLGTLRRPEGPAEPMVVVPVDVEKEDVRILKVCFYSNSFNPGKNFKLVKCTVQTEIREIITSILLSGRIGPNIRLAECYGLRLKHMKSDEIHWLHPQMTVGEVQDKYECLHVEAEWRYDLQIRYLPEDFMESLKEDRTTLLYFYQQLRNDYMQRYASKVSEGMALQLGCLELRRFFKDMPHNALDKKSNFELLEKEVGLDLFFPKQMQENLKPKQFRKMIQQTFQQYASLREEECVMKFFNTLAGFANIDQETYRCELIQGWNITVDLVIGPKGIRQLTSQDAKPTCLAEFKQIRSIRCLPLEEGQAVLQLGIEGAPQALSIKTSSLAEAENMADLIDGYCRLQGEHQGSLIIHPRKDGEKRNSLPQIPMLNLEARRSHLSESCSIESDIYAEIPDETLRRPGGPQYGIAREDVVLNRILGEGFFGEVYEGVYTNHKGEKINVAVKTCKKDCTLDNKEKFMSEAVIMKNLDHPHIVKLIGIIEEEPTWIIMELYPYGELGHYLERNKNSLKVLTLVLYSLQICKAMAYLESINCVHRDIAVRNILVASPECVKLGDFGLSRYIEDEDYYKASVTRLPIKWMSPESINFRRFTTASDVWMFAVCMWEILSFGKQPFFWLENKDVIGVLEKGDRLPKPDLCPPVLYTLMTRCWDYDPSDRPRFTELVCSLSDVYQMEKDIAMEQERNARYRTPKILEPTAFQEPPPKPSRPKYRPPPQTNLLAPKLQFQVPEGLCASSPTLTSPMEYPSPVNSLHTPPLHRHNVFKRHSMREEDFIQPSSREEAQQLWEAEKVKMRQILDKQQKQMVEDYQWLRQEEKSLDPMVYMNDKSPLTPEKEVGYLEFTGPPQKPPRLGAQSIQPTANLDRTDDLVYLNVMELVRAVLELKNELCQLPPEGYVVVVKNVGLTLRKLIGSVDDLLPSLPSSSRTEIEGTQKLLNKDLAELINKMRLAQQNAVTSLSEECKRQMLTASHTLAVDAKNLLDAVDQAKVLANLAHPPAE
Active calls of the source: *; nt = not tested or not shown. This is one part of a sample in which hits are shown more often than they occur.

SMILES | HUVEC inhibit | bCat KO growth | H69AR inhibit | PTEN del growth | Fibroblast inh | PTK2B oligo ant
Cc1nc2ccccc2n2c(-c3ccccc3)c3c(=O)n(C)c(=O)n(C)c3c12 | 84.8 | 89.4 | 67.4 | 94.1 | 96.9 | -0.39
CC1CC(C)CN(S(=O)(=O)c2ccccc2[N+](=O)[O-])C1 (configuration not stated) | nt | 66.4 | nt | 78.4 | nt | -0.65
CCC(c1nnnn1Cc1cccs1)N1CCN(c2nc3ccccc3s2)CC1 (configuration not stated) | 70.6 | 73.5 | 94.6 | 63.3 | 91.7 | -2.69
CCc1nc(SCC(=O)N2CCCc3ccccc32)c2oc3ccccc3c2n1 | 74.5 | 47.9 | 69.3 | 36.3 | 95.0 | -2.53
Cc1cccc(C)c1N(CC(O)Cn1c2ccccc2c2ccccc21)S(C)(=O)=O (configuration not stated) | 65.5 | 50.2 | 21.0* | 43.6 | 86.2 | -0.2
O=[N+]([O-])c1ccc(N2CCN(CCO)CC2)cc1Sc1nc2ccccc2[nH]1 | nt | 53.3 | nt | 63.8 | nt | nt
CC(OC(=O)c1cc(=O)[nH]c2ccccc12)c1ccccc1 (configuration not stated) | 97.6 | 97.2 | 104.8 | 78.6 | 104.6 | -4.03*
Cc1nn(-c2ccccc2)c(Cl)c1C(=O)Nc1nnc(C2CCCCC2)s1 | 103.3 | 81.4 | 80.6 | 77.3 | 105.6 | -0.54
O=[N+]([O-])c1ccc(Sc2nc3ccccc3o2)c([N+](=O)[O-])c1 | 2.6* | 1.9* | 0.2* | 1.4* | 0.9* | -0.59
CCOCCn1c(=NC(=O)c2cc(Cl)sc2Cl)sc2cc(S(N)(=O)=O)ccc21 | nt | 4.9* | nt | 4.8 | nt | nt
CCN(CC)CCn1c(=N)n(CCOc2ccccc2)c2ccccc21 | 64.4 | 19.3 | 10.2* | 21.6 | 32.5* | -0.03
COc1ccc(Nc2nc(N3CCCC3)nc3ccccc23)c(OC)c1 | 32.2 | 1.4* | 2.1* | 1.4* | 105.4 | -1.62
CCC1=NNc2cccc3c(OC)ccc1c23 | 20.9* | 78.2 | 98.0 | 72.2 | 3.8* | nt
Cc1[nH]c2ccccc2c1CN1CCc2ccccc2C1 | 79.5 | 2.2* | 35.3* | 2.7* | 62.9 | 0.3
COc1cc(/C=N/Nc2nnc3c(n2)[nH]c2ccccc23)ccc1O | nt | 94.2 | nt | 103.8 | nt | nt
Cc1ccccc1OCc1nc(-c2ccc(NC(=O)c3ccco3)cc2)no1 | 70.3 | 87.5 | 93.2 | 93.7 | 93.5 | -0.04
O=C(Nc1cccc2ccccc12)N1CC=CCC1 | 85.2 | 98.4 | 92.2 | 95.5 | 94.4 | -1.55
O=C(Nc1ccc(-c2nc3ccccc3o2)cc1)c1ccc2c(c1)OCO2 | 81.7 | 55.3 | 41.6 | 29.4 | 105.6 | 2.13
CCOC(=O)c1c(C)c(C(=O)Nc2ccc3c(c2)OCCO3)c(C)n1CC | 75.2 | 29.6 | 19.8* | 31.1 | 90.7 | 0.08
COc1ccc(-c2nsc3c(N4CCCC4)ncnc23)cc1 | 91.4 | 98.4 | 65.6 | 93.5 | 94.4 | 1.08
Cc1ccc(N(CC(O)CN2CCCC2)S(=O)(=O)c2ccc(C)cc2)cc1 (configuration not stated) | nt | 89.8 | nt | 83.4 | nt | 0.38
COc1ccc(Cc2ccc(OC)c(N)c2)cc1N | 81.9 | 84.2 | 29.5* | 101.1 | 95.1 | -0.3
NC(=O)c1c(NC(=O)CSc2nnc(-c3ccccc3)n2CC2CCCO2)sc2c1CCC2 (configuration not stated) | 94.7 | 86.2 | 32.9* | 96.1 | 95.6 | -0.08
CC(=O)Nc1cccc(NC(=O)Cc2nc(-c3ccccc3)sc2-c2ccc(C)cc2)c1 | nt | 9.8 | nt | 1.4* | nt | nt
CCc1ccc(C(=O)CN(C#N)c2nc(C)cc(C)n2)cc1 | 55.4 | 87.2 | 60.2 | 83.8 | 91.6 | -0.61
SMILES | HUVEC inhibit | bCat KO growth | H69AR inhibit | PTEN del growth | Fibroblast inh | PTK2B oligo ant
COc1ccc(/C=N/NC(=O)c2ccn[nH]2)cc1COc1ccc(F)cc1 | nt | 81.8 | nt | 80.9 | nt | -3.16*
CCSc1ccccc1C(=O)n1nnc2ccccc21 | 80.9 | 94.8 | 12.0* | 98.3 | 86.4 | 0.3
CCCC(C)NC(=O)c1ccc(OCc2ccc(Cl)cc2)c(OC)c1 (configuration not stated) | nt | 82.1 | nt | 74.3 | nt | nt
COc1cc2cc(C(c3nnnn3C(C)(C)C)N3CCC(C)CC3)c(=O)[nH]c2cc1OC (configuration not stated) | 99.5 | 104.8 | 77.3 | 107.3 | 95.4 | 0.56
O=C(C1CCCO1)N1CCN(C(=S)Nc2ccc(Cl)cc2)CC1 (configuration not stated) | nt | 96.2 | nt | 89.6 | nt | nt
CCOC(=O)N1CCC(n2c(SCC(=O)N3CCCC3)nc3ccccc3c2=O)CC1 | nt | 73.7 | nt | 81.4 | nt | 0.94
CCN1/C(=C2\SC(=S)N(Cc3ccccc3)C2=O)Sc2ccccc21 | nt | 87.6 | nt | 91.0 | nt | nt
CCC(CC)NC(=O)CO/N=C/c1ccccc1OC(F)F | nt | 75.6 | nt | 79.5 | nt | nt
O=C(CCSc1nc(-c2ccco2)cc(C(F)(F)F)n1)N1CCCc2ccccc21 | 74.9 | 56.9 | 74.0 | 60.1 | 89.5 | 0.66
Cc1ccc(Nc2nc(-c3ccc(S(=O)(=O)N4CCOCC4)cc3)cs2)cc1Cl | nt | 30.6 | nt | 31.6 | nt | nt
Cc1ccc(C)c(NC(=O)CN(C)C(=O)COc2ncnc3sccc23)c1 | nt | 98.0 | nt | 90.8 | nt | nt
COc1ccc2c(c1)CCc1c(C(=O)N3CC4(C)CC3CC(C)(C)C4)noc1-2 (configuration not stated) | 85.9 | 71.5 | 35.4* | 75.8 | 96.0 | -1.5
COc1ccc(-c2[nH]c(-c3ccc(F)cc3)nc2SCC(=O)NCc2ccco2)cc1OC | 83.3 | 87.2 | 39.5* | 97.1 | 95.9 | nt
CC(C)(C)C(=O)Nc1nc(C2CCCN2S(=O)(=O)c2ccc(Cl)cc2)cs1 (configuration not stated) | 104.5 | 79.6 | 71.6 | 73.5 | 96.8 | -0.66
Cc1[nH]nc2c1C(c1ccsc1C)C(C#N)=C(N)O2 (configuration not stated) | nt | 91.3 | nt | 1.2* | nt | 0.48
N#CCC(=O)NCCCc1ccccc1 | nt | 97.8 | nt | 96.2 | nt | nt
CC(C)(c1ccccc1)c1ccc(OCCCNCCO)cc1 | 25.6* | 1.8* | 0.9* | 8.7 | 66.4 | -0.53
CC(C)(C)c1ccc(S(=O)(=O)N2CCC(c3nc4ccc(Cl)cc4[nH]3)CC2)cc1 | 66.9 | 67.2 | 34.6* | 46.6 | 85.3 | -1.8
c1ccc(-n2ncc3c(N4CCC5(CC4)OCCO5)ncnc32)cc1 | 98.4 | 90.5 | 61.9 | 89.4 | 98.8 | -0.24
O=C(CCC1COc2ccccc2O1)Nc1ccc(Cl)cn1 (configuration not stated) | 15.1* | 49.3 | 92.2 | 43.7 | 87.5 | 0.89
CCCC(=O)OCCNc1cc(Sc2nc3ccccc3[nH]2)c2nonc2c1[N+](=O)[O-] | nt | 3.6* | nt | 3.6* | nt | nt
COC(=O)c1cccc(NS(=O)(=O)c2ccc(OC)cc2)c1C | 59.7 | 23.1 | 22.8* | 27.3 | 85.7 | 1.74
CC(C)COc1ccc(C(=O)Nc2ccc(NC(=O)c3ccco3)c(Cl)c2)cc1 | 36.6 | 39.3 | 6.7* | 41.2 | 86.7 | 0.48

Compound activity (PubChem BioAssay)
